Test results as given in ChEMBL document CHEMBL1141657, “Synthesis, structure elucidation and identification of antitumoural properties of novel fused 1,2,4-triazine aryl derivatives” (Eur J Med Chem, 2008).

Key:
[1] = Growth inhibition of human LS180 cells assessed as BrdU incorporation after 72 hrs by spectrophotometry; assay type: functional, cell-based; settings: LS180, 72 h
Procedure, shortened: (§1)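 Cancer cells were seeded at 10⁴ cells/mL, preincubated, then exposed for 72 h to DMSO-dissolved compound. Growth was read by BrdU labelling with ELISA spectrophotometry. IC50 was taken from 72 h dose–survival curves. Triplicates.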

SiHa [2] = experiment: Growth inhibition of human SiHa cells assessed as BrdU incorporation after 72 hrs by spectrophotometry; assay type: functional, cell-based; procedure, shortened: as §1
Jurkat [3] = experiment: Cytotoxicity against human Jurkat cells assessed as decrease in cell viability after 24 hrs by MTT assay; assay type: functional, cell-based
Procedure, shortened: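 Jurkat cells grown in RPMI 1640/10% FBS at 37 °C, 5% CO2, with 24 h exposure to DMSO-dissolved compound. Read-out was MTT reduction: 0.5 mg/mL in HEPES-buffered medium for 45 min, formazan in DMSO, absorbance at 570 nm. IC50 was taken from 24 h dose–survival curves.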

T47D [4] = experiment: Growth inhibition of human T47D cells assessed as BrdU incorporation after 72 hrs by spectrophotometry; assay type: functional, cell-based; procedure, shortened: as §1
Mus musculus = experiment: Neurotoxicity in ip dosed Swiss albino mouse assessed as impair in motor coordination at 0.1 LD50 concentration by rotarod test; assay type: toxicity, organism-based; settings: in vivo
Procedure, shortened: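 Male Albino Swiss mice (20-25 g), housed 8-10 per cage at 20 ± 1 °C on a 12/12 h light-dark cycle with food and water ad libitum. Randomized groups of 10. Compound given i.p. as a suspension in 3% Tween 80 at 10 mL kg^-1; controls received the same volume of vehicle. Tests run 8 a.m.-3 p.m.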

Jurkat [5] = experiment: Cytotoxicity against human Jurkat cells assessed as cell viability at 1 uM after 24 hrs by MTT assay relative to control; assay type: functional; settings: read-out: Activity
Procedure, shortened: (§2)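 Jurkat T-cell leukaemia line grown in RPMI 1640 with 10% FBS, 2 mM L-glutamine and gentamycin at 37 °C, 5% CO2, kept in log phase. Compounds were dissolved in DMSO and applied for 24 h. Cells were washed in HEPES-buffered medium (pH 7.4) and given MTT at 0.5 mg/mL for 45 min at 37 °C. Formazan was dissolved in DMSO and read at 570 nm. Viability is % of control, from three independent measurements.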

[6] = Cytotoxicity against HSF cells assessed as cell viability at 1 uM after 24 hrs by MTT assay relative to control; assay type: cell-based; settings: human, read-out: Activity
Procedure, shortened: (§3)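 Normal human skin fibroblasts (HSF, primary line) were exposed to DMSO-dissolved compound for 24 h. Viability was read by MTT tetrazolium reduction and expressed against untreated control set at 100%.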

[7] = Cytotoxicity against HSF cells assessed as cell viability at 50 uM after 24 hrs by MTT assay relative to control; assay type: cell-based; settings: human, read-out: Activity; procedure, shortened: as §3
Jurkat [8] = experiment: Cytotoxicity against human Jurkat cells assessed as cell viability at 50 uM after 24 hrs by MTT assay relative to control; assay type: functional; settings: read-out: Activity; procedure, shortened: as §2
Jurkat [9] = experiment: Cytotoxicity against human Jurkat cells assessed as cell viability at 100 uM after 24 hrs by MTT assay relative to control; assay type: functional; settings: read-out: Activity; procedure, shortened: as §2
[10] = Cytotoxicity against HSF cells assessed as cell viability at 100 uM after 24 hrs by MTT assay relative to control; assay type: cell-based; settings: human, read-out: Activity; procedure, shortened: as §3
[11] = Growth inhibition of HSF cells assessed as BrdU incorporation at 31.2 uM after 72 hrs by spectrophotometry; assay type: cell-based; settings: human, read-out: GI
[12] = Growth inhibition of human LS180 cells assessed as BrdU incorporation at 155.9 uM after 72 hrs by spectrophotometry; assay type: functional; settings: LS180, 72 h, read-out: GI
T47D [13] = experiment: Growth inhibition of human T47D cells assessed as BrdU incorporation at 31.2 uM after 72 hrs by spectrophotometry; assay type: functional; settings: read-out: GI
Vero [14] = experiment: Growth inhibition of african green monkey Vero cells assessed as BrdU incorporation at 31.2 uM after 72 hrs by spectrophotometry; assay type: cell-based; settings: chlorocebus sabaeus
SiHa [15] = experiment: Growth inhibition of human SiHa cells assessed as BrdU incorporation at 155.9 uM after 72 hrs by spectrophotometry; assay type: functional; settings: read-out: GI
SiHa [16] = experiment: Growth inhibition of human SiHa cells assessed as BrdU incorporation at 31.2 uM after 72 hrs by spectrophotometry; assay type: functional; settings: read-out: GI
[17] = Growth inhibition of human LS180 cells assessed as BrdU incorporation at 31.2 uM after 72 hrs by spectrophotometry; assay type: functional; settings: LS180, 72 h, read-out: GI
[18] = Growth inhibition of HSF cells assessed as BrdU incorporation at 155.9 uM after 72 hrs by spectrophotometry; assay type: cell-based; settings: human, read-out: GI
[19] = Growth inhibition of african green monkey Vero cells assessed as BrdU incorporation at 155.9 uM after 72 hrs by spectrophotometry; assay type: cell-based; settings: chlorocebus sabaeus, read-out: GI
T47D [20] = experiment: Growth inhibition of human T47D cells assessed as BrdU incorporation at 155.9 uM after 72 hrs by spectrophotometry; assay type: functional; settings: read-out: GI
SiHa [21] = experiment: Growth inhibition of human SiHa cells assessed as BrdU incorporation at 183.6 uM after 72 hrs by spectrophotometry; assay type: functional; settings: read-out: GI
Procedure, shortened: (§4)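 Cells were seeded at 10⁴ cells/mL and preincubated. Compounds were dissolved in DMSO and added at two fixed concentrations, then incubated for 72 h. End-point was BrdU labelling with ELISA detection, read spectrophotometrically. Result is % growth inhibition versus untreated controls. Triplicates.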

[22] = Growth inhibition of african green monkey Vero cells assessed as BrdU incorporation at 183.6 uM after 72 hrs by spectrophotometry; assay type: cell-based; settings: chlorocebus sabaeus, read-out: GI; procedure, shortened: as §4
[23] = Growth inhibition of human LS180 cells assessed as BrdU incorporation at 183.6 uM after 72 hrs by spectrophotometry; assay type: functional; settings: LS180, 72 h, read-out: GI; procedure, shortened: as §4
[24] = Growth inhibition of HSF cells assessed as BrdU incorporation at 36.7 uM after 72 hrs by spectrophotometry; assay type: cell-based; settings: human, read-out: GI; procedure, shortened: as §4
[25] = Growth inhibition of HSF cells assessed as BrdU incorporation at 183.6 uM after 72 hrs by spectrophotometry; assay type: cell-based; settings: human, read-out: GI; procedure, shortened: as §4
[26] = Growth inhibition of human LS180 cells assessed as BrdU incorporation at 36.7 uM after 72 hrs by spectrophotometry; assay type: functional; settings: LS180, 72 h, read-out: GI; procedure, shortened: as §4
SiHa [27] = experiment: Growth inhibition of human SiHa cells assessed as BrdU incorporation at 36.7 uM after 72 hrs by spectrophotometry; assay type: functional; settings: read-out: GI; procedure, shortened: as §4
T47D [28] = experiment: Growth inhibition of human T47D cells assessed as BrdU incorporation at 36.7 uM after 72 hrs by spectrophotometry; assay type: functional; settings: read-out: GI
Procedure, shortened: (§5)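 Each cell line was seeded at 10⁴ cells per mL and preincubated. Test agents were dissolved in DMSO, added at two examined concentrations (10 and 50 per mL by mass), and incubated for 72 h. The end-point was BrdU labeling and detection kit III read on an ELISA reader. Percent growth inhibition was calculated against untreated controls, in triplicate.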

Vero [29] = experiment: Growth inhibition of african green monkey Vero cells assessed as BrdU incorporation at 36.7 uM after 72 hrs by spectrophotometry; assay type: cell-based; settings: chlorocebus sabaeus; procedure, shortened: as §4
T47D [30] = experiment: Growth inhibition of human T47D cells assessed as BrdU incorporation at 183.6 uM after 72 hrs by spectrophotometry; assay type: functional; settings: read-out: GI; procedure, shortened: as §5
[31] = Growth inhibition of african green monkey Vero cells assessed as BrdU incorporation at 174.6 uM after 72 hrs by spectrophotometry; assay type: cell-based; settings: chlorocebus sabaeus, read-out: GI; procedure, shortened: as §4
[32] = Growth inhibition of HSF cells assessed as BrdU incorporation at 174.6 uM after 72 hrs by spectrophotometry; assay type: cell-based; settings: human; procedure, shortened: as §4
Vero [33] = experiment: Growth inhibition of african green monkey Vero cells assessed as BrdU incorporation at 34.9 uM after 72 hrs by spectrophotometry; assay type: cell-based; settings: chlorocebus sabaeus; procedure, shortened: as §4
T47D [34] = experiment: Growth inhibition of human T47D cells assessed as BrdU incorporation at 174.6 uM after 72 hrs by spectrophotometry; assay type: functional; settings: read-out: GI; procedure, shortened: as §5
[35] = Growth inhibition of human LS180 cells assessed as BrdU incorporation at 174.6 uM after 72 hrs by spectrophotometry; assay type: functional; settings: LS180, 72 h, read-out: GI; procedure, shortened: as §4
SiHa [36] = experiment: Growth inhibition of human SiHa cells assessed as BrdU incorporation at 174.6 uM after 72 hrs by spectrophotometry; assay type: functional; settings: read-out: GI; procedure, shortened: as §4
[37] = Growth inhibition of human LS180 cells assessed as BrdU incorporation at 34.9 uM after 72 hrs by spectrophotometry; assay type: functional; settings: LS180, 72 h, read-out: GI; procedure, shortened: as §4
T47D [38] = experiment: Growth inhibition of human T47D cells assessed as BrdU incorporation at 34.9 uM after 72 hrs by spectrophotometry; assay type: functional; settings: read-out: GI; procedure, shortened: as §5
SiHa [39] = experiment: Growth inhibition of human SiHa cells assessed as BrdU incorporation at 34.9 uM after 72 hrs by spectrophotometry; assay type: functional; settings: read-out: GI; procedure, shortened: as §4
[40] = Growth inhibition of HSF cells assessed as BrdU incorporation at 34.9 uM after 72 hrs by spectrophotometry; assay type: cell-based; settings: human, read-out: GI; procedure, shortened: as §4

| SMILES | viability at 1 µM (Jurkat [5]) | viability at 24 h, 1 µM [6] | viability at 24 h, 50 µM [7] | viability at 50 µM (Jurkat [8]) | viability at 100 µM (Jurkat [9]) | viability at 24 h, 100 µM [10] | also measured |
| --- | --- | --- | --- | --- | --- | --- | --- |
| CCOC(=O)c1nnc2n(c1=O)CCN2c1ccc(Cl)c(Cl)c1 | 91% | 102% | 84% | 28% | 23% | 85% | IC50 [1]: > 100 µM; IC50 (SiHa [2]): > 100 µM; IC50 (Jurkat [3]): 32.2 µM; IC50 (T47D [4]): > 100 µM; Activity (Mus musculus): Non-toxic |
| CCOC(=O)c1nnc2n(c1=O)CCN2c1ccc(C)cc1 | 83% | 91% | 87% | 89% | 93% | 82% | – |
| CCOC(=O)c1nnc2n(c1=O)CCN2c1cccc(Cl)c1 | 114% | 104% | 103% | 111% | 107% | 98% | inhibition at 72 h, 31.2 µM [11]: 16%; inhibition of growth at 155.9 µM [12]: 35%; inhibition of growth at 31.2 µM (T47D [13]): 26%; growth inhibition (GI) (Vero [14]): 20%; inhibition of growth at 155.9 µM (SiHa [15]): 52%; inhibition of growth at 31.2 µM (SiHa [16]): 41%; inhibition of growth at 31.2 µM [17]: 30%; inhibition at 72 h, 155.9 µM [18]: 17%; inhibition at 72 h, 155.9 µM [19]: 25%; inhibition of growth at 155.9 µM (T47D [20]): 41% |
| CCOC(=O)c1nnc2n(c1=O)CCN2c1ccc(OC)cc1 | 118% | 104% | 100% | 110% | 110% | 97% | – |
| NNC(=O)c1nnc2n(c1=O)CCN2c1ccccc1 | 89% | 82% | 83% | 82% | 33% | 82% | inhibition of growth at 183.6 µM (SiHa [21]): 0%; IC50 [1]: > 100 µM; inhibition at 72 h, 183.6 µM [22]: 0%; inhibition of growth at 183.6 µM [23]: 15%; inhibition at 72 h, 36.7 µM [24]: 16%; inhibition at 72 h, 183.6 µM [25]: 20%; inhibition of growth at 36.7 µM [26]: 0%; inhibition of growth at 36.7 µM (SiHa [27]): 0%; IC50 (SiHa [2]): > 100 µM; IC50 (Jurkat [3]): 85.5 µM; IC50 (T47D [4]): > 100 µM; Activity (Mus musculus): Non-toxic; inhibition of growth at 36.7 µM (T47D [28]): 4%; growth inhibition (GI) (Vero [29]): 2%; inhibition of growth at 183.6 µM (T47D [30]): 9% |
| Cc1ccc(N2CCn3c2nnc(C(=O)NN)c3=O)cc1 | 93% | 109% | 111% | 87% | 79% | 95% | inhibition at 72 h, 174.6 µM [31]: 0%; growth inhibition (GI) [32]: 0%; growth inhibition (GI) (Vero [33]): 2%; inhibition of growth at 174.6 µM (T47D [34]): 8%; inhibition of growth at 174.6 µM [35]: 14%; inhibition of growth at 174.6 µM (SiHa [36]): 9%; inhibition of growth at 34.9 µM [37]: 0%; inhibition of growth at 34.9 µM (T47D [38]): 5%; inhibition of growth at 34.9 µM (SiHa [39]): 11%; inhibition at 72 h, 34.9 µM [40]: 0% |
| CCOC(=O)c1nnc2n(c1=O)CCN2c1ccccc1 | 82% | 91.6% | 98.1% | 103% | 105% | 77.1% | – |
